Bioassay records from PubChem BioAssay.
S1P3 antag: blocks the human S1P3 receptor; CHO S1P3 NFAT-BLA reporter, FRET fluorescence, antagonist mode; AID 485; 170,000 tested, 0.27% active; inhibition, % at 4.98 µM; Q99500;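 active = inhibition above the plate cutoff, the mean inhibition of test wells on that plate plus 3 SD, cut at about 28% in these data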;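 also: cells challenged with S1P at its EC80 of 0.8 µM; blue over green emission ratio from cleaved BLA substrate after 4 h stimulation; 0% = S1P-stimulated wells and 100% = unstimulated DMSO-only wells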
L major viab: inhibitors of Leishmania major promastigote growth; Leishmania major promastigotes, resazurin fluorescence viability; inhibition, % at 10 µM; 200,000 tested, 9% active; in the data active = inhibition above about 50%;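 also: promastigotes grown with compound for 44 hours at 28 °C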
Mdm2 ligase inh: Mdm2 E3 ligase (human) inhibition; signal enhancement, % at 5 µM; 210,000 tested, 0.11% active; cell-based MDM2 ubiquitination luciferase reporter, 2 h; 0 = plate control, 100 = twice control, blank-subtracted; AID 1230; Q00987;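 active = signal enhancement of 30% or more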;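 also: luminescence tracks abundance of the self-degrading MDM2-luciferase fusion protein; higher signal means inhibition of MDM2 E3 ligase activity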
Target sequence (Q00987 whole entry, looked up, the tested form may be a part): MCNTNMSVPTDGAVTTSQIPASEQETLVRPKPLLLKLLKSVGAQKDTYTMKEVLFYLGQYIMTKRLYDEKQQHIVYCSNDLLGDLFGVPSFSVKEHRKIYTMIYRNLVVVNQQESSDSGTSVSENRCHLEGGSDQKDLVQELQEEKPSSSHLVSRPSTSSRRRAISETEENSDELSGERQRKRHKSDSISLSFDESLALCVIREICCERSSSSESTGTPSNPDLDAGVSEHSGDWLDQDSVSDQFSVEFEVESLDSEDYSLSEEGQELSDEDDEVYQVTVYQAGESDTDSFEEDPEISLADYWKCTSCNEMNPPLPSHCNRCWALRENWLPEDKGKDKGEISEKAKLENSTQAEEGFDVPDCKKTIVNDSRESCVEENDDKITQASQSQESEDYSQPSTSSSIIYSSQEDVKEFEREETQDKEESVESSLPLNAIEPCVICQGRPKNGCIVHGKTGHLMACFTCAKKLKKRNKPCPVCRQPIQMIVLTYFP
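Material: Stable MDM2–luciferase fusion reporter cells | Amount: 2000 cells seeded into each well | Dosing: One concentration, 5 µM, with 0.2% DMSO | Incubation: 4 h cell settling then 2 h compound exposure, 37 °C | Measured by: Luciferase luminescence | Read-out basis: % enhancement relative to plate controls after blank subtraction | Benchmarks: Control and blank well means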
S1P4 ag: agonists of human S1P4 receptor. O95977. S1P4-expressing cell line, agonist reporter assay. activation, % at 4.98 µM. 220,000 tested, 0.35% active; in the data active = activation above about 11%;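 also: 0% = DMSO vehicle and 100% = reference agonist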
S1P4 antagonist: human S1P4 receptor antagonism; O95977; S1P4-expressing cells, antagonist mode, reporter read-out; inhibition, % at 4.98 µM; 220,000 tested, 0.26% active; AID 1510; in the data active = inhibition above about 29%;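 also: 0% = wells stimulated with agonist and 100% = vehicle wells without agonist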
* = called active by the depositor; nt = no result given. This excerpt belongs to a sample that is enriched for hits.

SMILES | S1P3 antag | L major viab | Mdm2 ligase inh | S1P4 ag | S1P4 antagonist
Cc1cccn2c(=O)c(/C=C(\C#N)C(=O)NCc3ccco3)c(N3CCCCCC3)nc12 | -17.5 | nt | -5.5 | 0.7 | 7.2
COc1ccc(/C=N/OCC(=O)Nc2nc3ccccc3s2)cc1 | -12.3 | -4.6 | nt | -2.3 | -5.5
COC(=O)c1ccc(C2NC(=S)N(c3ccccc3)C(C)=C2C(=O)Nc2ccccc2OC)cc1 (stereo unspecified) | nt | 72.1* | -6.5 | -3.7 | -18.0
O=C(Nc1ccccc1)c1sc2cc(C(F)(F)F)cnc2c1-c1cccs1 | nt | 58.7* | -11.4 | 0.0 | 9.3
Cc1ccc(Nc2nc(CSc3nnc(-c4cccnc4)n3-c3ccccc3C)cs2)cc1 | -3.1 | 97.0* | -3.5 | -0.2 | 14.6
CCOC(=O)c1nc(NCc2ccccc2C)c2ccccc2n1 | -22.4 | 65.0* | -9.7 | -0.5 | -6.7
CCOC(=O)C1CCCN(c2ncnc3c2[nH]c2cccc(OC)c23)C1 (stereo unspecified) | 11.5 | 75.9* | -4.8 | 0.1 | 1.9
CCCCNCCOCCOc1ccccc1-c1ccccc1 | 4.7 | 91.7* | -2.8 | 0.5 | 15.0
CCc1ccc(N2CSC3=C(C#N)C(c4cccs4)CC(=O)N3C2)cc1 (stereo unspecified) | -9.8 | 2.5 | 6.6 | 1.7 | -4.5
O=C(Nc1ccc(C(=O)N2CCOCC2)cc1)Nc1ccc(Cl)cc1Cl | -13.0 | -3.8 | -1.7 | -1.0 | -2.4
COc1cc(CNCCc2c[nH]c3ccccc23)ccc1OCc1ccccc1F | nt | 98.2* | -16.7 | 0.3 | 7.2
COc1ccc(Br)cc1CN(C)C(C)C(=O)Nc1cc([N+](=O)[O-])ccc1OC (stereo unspecified) | -15.9 | 1.5 | -1.0 | 0.1 | -1.7
Cc1nc(NC(=O)/C=C/c2ccc(C(C)(C)C)cc2)sc1C(=O)N(C)C | 0.2 | 60.8* | 5.1 | -0.5 | -22.7
COC(=O)Nc1cc(C)nc2ccccc12 | 4.9 | 55.3* | 12.1 | 0.7 | -3.4
COc1ccc(Oc2nc3c(C)cccn3c(=O)c2/C=C(\C#N)C(N)=O)cc1 | -7.7 | nt | -10.5 | 0.5 | 6.1
CCOc1ccc(OCCNC2CCCC2)cc1 | nt | 83.8* | -3.8 | -2.8 | -3.0
O=C(NCc1csc(-c2cccs2)n1)C1CCCCC1 | -1.2 | nt | -16.8 | 0.3 | 0.7
N=c1c(-c2nc3ccccc3[nH]2)cc(C(=O)c2ccco2)nn1-c1ccccc1 | 9.1 | 100.3* | -5.6 | 1.6 | 3.9
NS(=O)(=O)c1ccc(NC(=O)COC(=O)CCNC(=O)NC23CC4CC(CC(C4)C2)C3)cc1 | nt | 0.9 | -27.9 | 0.3 | -3.1
O=C(C1=C[C@@H](c2csc3ccccc23)C[C@@H](OCc2ccc(CO)cc2)O1)N1CCN(Cc2ccccc2)CC1 | -6.6 | 50.6* | nt | -0.1 | 3.4
N#Cc1nc(Cl)c(Cl)c(NN)c1Cl | 5.7 | nt | -4.7 | 1.7 | 1.9
CCOc1cc(/C=N/n2cnnc2)ccc1OS(=O)(=O)c1ccc(C)cc1 | 15.3 | 79.3* | -3.4 | 1.5 | -21.9
O=C(NCc1ccc(-n2cccc2)cc1)c1cccc(F)c1 | 1.4 | 7.7 | 12.4 | -0.8 | -3.3
Cc1ccc2[nH]c(=O)c(CN(CC3CCCO3)C(=S)NCc3ccco3)cc2c1 (stereo unspecified) | -4.8 | 57.1* | 4.1 | 0.6 | -2.1
Cc1c(NC(=O)COC(=O)c2cc3c4ccccc4n(C)c3s2)c(=O)n(-c2ccccc2)n1C | 26.1 | 95.6* | 3.0 | 1.6 | -2.2
SMILES | S1P3 antag | L major viab | Mdm2 ligase inh | S1P4 ag | S1P4 antagonist
CCOC(=O)C1=NNC(C(=O)c2ccccc2)C1c1ccc(Cl)cc1 (stereo unspecified) | 3.4 | nt | -3.6 | -0.6 | -1.6
COC(=O)C1=C(CSCc2ccco2)NC(=O)NC1c1cc(C)ccc1C (stereo unspecified) | -18.9 | 11.9 | -2.8 | 1.4 | -7.2
Cc1[nH]n(-c2ncc(-c3ccc(Cl)cc3)s2)c(=O)c1C(c1ccc(Cl)cc1)C(C#N)C#N (stereo unspecified) | 2.4 | 98.7* | 7.4 | -0.5 | -24.7
O=C(COc1ccc(Br)cc1Br)NC1CCCC1 | 0.6 | 2.4 | -28.7 | -1.9 | -12.0
Cc1cccc2cc(C(c3nnnn3CC3CCCO3)N3CCc4ccccc4C3)c(=O)[nH]c12 (stereo unspecified) | -26.8 | 26.6 | -17.6 | -0.7 | 3.0
Cc1ccnc(NC2(C(F)(F)F)N=C(c3ccccc3)NC2=O)c1 (stereo unspecified) | nt | 41.1 | -4.0 | -3.7 | -5.1
CCn1c(SCC(=O)Nc2ccc3c(c2)c2ccccc2n3CC)nnc1-c1ccco1 | -28.3 | 71.8* | 0.4 | 0.0 | 11.6
CC(C)CCNC(=O)Cn1c(NCCC(C)C)nc2c1c(=O)n(C)c(=O)n2C | -32.7 | 1.4 | nt | -0.1 | -17.3
CCOC(=O)C1CCN(CCC(=O)Nc2ccc(Cl)cc2)CC1 | nt | 91.0* | 1.4 | -0.8 | 18.1
O=C(NCc1cccnc1)C(=O)NCC(c1ccco1)N1CCN(c2ccccc2)CC1 (stereo unspecified) | -5.9 | 52.4* | -6.1 | 0.7 | -16.4
Cc1ccn2c(NC3CCCC3)c(-c3ccncc3)nc2c1 | -8.7 | 88.9* | -95.8 | -2.1 | -7.7
Oc1ccc(NCc2cccc(OCc3ccccc3)c2)cc1 | -5.4 | 7.2 | -17.1 | 1.7 | -17.1
COc1cc(/C=N/Nc2ccc3ccccc3c2)ccc1OC(=O)c1ccco1 | 4.2 | 87.8* | -2.4 | -0.1 | 6.6
Cc1nc(N/C(N)=N/S(=O)(=O)c2ccc([N+](=O)[O-])cc2)nc2ccccc12 | 2.7 | 53.8* | -8.3 | -0.4 | 4.2
Cc1ccc(C(c2nnnn2CS(=O)(=O)c2ccc(C)cc2)N2CCN(c3ncccn3)CC2)cc1 (stereo unspecified) | nt | 17.8 | 4.0 | -2.7 | -17.6
O=c1c2ccccc2nnn1Cc1ccccc1Cl | -1.1 | 1.3 | -12.7 | 2.5 | -6.8
CC(Nc1ccccc1)c1cc(Cl)ccc1O (stereo unspecified) | nt | 96.0* | nt | 0.0 | -2.7
O=C(NCCC1=CCCCC1)C(=O)NCC(c1ccco1)N1CCN(c2ccc(F)cc2)CC1 (stereo unspecified) | 14.8 | 80.3* | 2.3 | 1.7 | -8.2
Cc1nccn1S(=O)(=O)c1ccc(Br)cc1Br | -11.1 | 85.9* | -8.6 | -1.3 | 14.0
CCCCOc1ccc(Cl)cc1CSc1nnc(C)n1N | 21.7 | -3.2 | -7.7 | 0.8 | 2.1
COC(=O)c1ccccc1NC(=O)NC1CCCCC1 | 4.0 | nt | 2.0 | 0.7 | 0.3
Cc1noc(C)c1S(=O)(=O)N1CCC(C(=O)N2CCN(c3ccc(Cl)cc3)CC2)CC1 | nt | 68.1* | -19.9 | -2.0 | -21.6
CC(=O)NN1C(=O)c2ccc(Oc3ccc([N+](=O)[O-])cc3)cc2C1=O | nt | -7.0 | -41.3 | 0.0 | -1.5
CC(=O)Oc1cc2c(C(=O)NCCCN3CCOCC3)c(C)oc2c2ccccc12 | -25.7 | 51.9* | -6.0 | 0.7 | -2.7
CC(C)(O)C#Cc1ccc(C(=O)N2CCN(c3ccc(Cl)cc3)CC2)cc1 | -14.4 | -1.5 | 18.0 | 0.4 | -19.0
CCc1ccc(Nc2nnc(SCC(=O)Nc3sccc3C(N)=O)s2)cc1 | -3.3 | 98.1* | 0.0 | 0.3 | -15.7
